Each block holds one compound with its values, some of them ahead of it. Calls of active or inactive are those of the source. The calls are words filed in the database; no cut-off is given here. Numbered stars: 1 amine (or outer) side, 2 acyl side, 3 side chain; on linkers, the order of the positions; unused ones are H or OH. Square brackets hold non-standard residues; d marks the D form. Peptide text beside a SMILES is read from it. X1 = Nc1ncnc2c1ncn2[C@@H]1O[C@H](CSCCCN(CC(=O)[*:2])[*:1])[C@@H](O)[C@H]1O; Nlys = NCCCCNCC(=O)O
Tests used:
[1] = target: T1, N-terminal Xaa-Pro-Lys N-methyltransferase 1 (Homo sapiens, UniProt Q9BV86); test: Inhibition of NTMT1 (unknown origin) pre-incubated for 10 mins before GPKRIA peptide substrate addition by SAHH coupled fluorescence assay
T1 sequence (Q9BV86 whole entry): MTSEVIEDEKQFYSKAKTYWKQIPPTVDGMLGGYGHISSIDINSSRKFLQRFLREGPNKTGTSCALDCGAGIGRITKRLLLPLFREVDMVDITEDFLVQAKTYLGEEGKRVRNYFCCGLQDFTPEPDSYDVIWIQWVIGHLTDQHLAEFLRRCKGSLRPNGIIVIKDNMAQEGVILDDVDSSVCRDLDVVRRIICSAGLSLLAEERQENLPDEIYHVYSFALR
In short: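 Inhibitor at 0.15 nM–10 μM, preincubated 10 min. Reaction started with 0.5 μM GPKRIA (Km). Fluorescence read at ex 400/em 465 nm; IC50 derived.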

[2] = target: T2, N-terminal Xaa-Pro-Lys N-methyltransferase 1 (Homo sapiens) (UniProt Q9BV86); test: Substrate activity at NTMT1 (unknown origin) assessed as compound methylation at 10 uM incubated overnight by MALDI-MS methylation assay
T2 sequence (whole entry): T1 sequence (Q9BV86 whole entry)
In short: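 Compound (10 µM) incubated overnight at 37 °C with 0.1 µM NTMT1 and 3 µM SAM in 20 mM Tris pH 7.5, 50 mM KCl. Quenched 1:1 with 20 mM NH4H2PO4, 0.4% TFA in 1:1 acetonitrile/water. Methylated compound detected by MALDI-MS with 2,5-dihydroxybenzoic acid matrix.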

[3] = target: T1, N-terminal Xaa-Pro-Lys N-methyltransferase 1; test: Inhibition of NTMT1 (unknown origin) pre-incubated for 10 mins before GPKRIA peptide substrate addition and measured after 20 mins by MALDI-MS methylation assay
[4] = target: T1, N-terminal Xaa-Pro-Lys N-methyltransferase 1; test: Time dependent inhibition of NTMT1 (unknown origin) pre-incubated for 10 mins before GPKRIA peptide substrate addition by SAHH coupled fluorescence assay based Morrison's quadratic equation analysis
[5] = target: T1, N-terminal Xaa-Pro-Lys N-methyltransferase 1; test: Time dependent inhibition of NTMT1 (unknown origin) pre-incubated for 30 mins before GPKRIA peptide substrate addition by SAHH coupled fluorescence assay based Morrison's quadratic equation analysis
[6] = target: T1, N-terminal Xaa-Pro-Lys N-methyltransferase 1; test: Time dependent inhibition of NTMT1 (unknown origin) pre-incubated for 60 mins before GPKRIA peptide substrate addition by SAHH coupled fluorescence assay based Morrison's quadratic equation analysis
[7] = target: T1, N-terminal Xaa-Pro-Lys N-methyltransferase 1; test: Time dependent inhibition of NTMT1 (unknown origin) pre-incubated for 90 mins before GPKRIA peptide substrate addition by SAHH coupled fluorescence assay based Morrison's quadratic equation analysis
[8] = target: T1, N-terminal Xaa-Pro-Lys N-methyltransferase 1; test: Time dependent inhibition of NTMT1 (unknown origin) pre-incubated for 120 mins before GPKRIA peptide substrate addition by SAHH coupled fluorescence assay based Morrison's quadratic equation analysis
[9] = target: T1, N-terminal Xaa-Pro-Lys N-methyltransferase 1; test: Binding affinity to NTMT1 (unknown origin) assessed as binding constant Kd1 by ITC assay
In short: (§1)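 Purified NTMT1 or NTMT2 at 30–50 μM in the cell; compound at 0.5–1 mM in the same buffer, titrated in as 26 injections of 10 μl spaced 180 s. Data fitted to a one-site or two-site binding model.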

[10] = target: T1, N-terminal Xaa-Pro-Lys N-methyltransferase 1; test: Binding affinity to NTMT1 (unknown origin) assessed as binding constant Kd2 by ITC assay; in short: as §1
[11] = target: N-terminal Xaa-Pro-Lys N-methyltransferase 2 (Homo sapiens, UniProt Q5VVY1); test: Binding affinity to […] (unknown origin) by ITC assay; in short: as §1
N-terminal Xaa-Pro-Lys N-methyltransferase 2, sequence (Q5VVY1 whole entry): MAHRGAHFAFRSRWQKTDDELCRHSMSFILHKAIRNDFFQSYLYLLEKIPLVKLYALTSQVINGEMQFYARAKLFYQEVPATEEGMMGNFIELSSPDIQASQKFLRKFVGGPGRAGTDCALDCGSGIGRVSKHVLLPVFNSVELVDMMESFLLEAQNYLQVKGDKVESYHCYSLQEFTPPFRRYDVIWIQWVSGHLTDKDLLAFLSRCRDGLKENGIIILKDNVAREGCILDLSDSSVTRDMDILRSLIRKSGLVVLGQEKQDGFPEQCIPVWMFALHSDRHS

[12] = target: T3, Histone-lysine N-methyltransferase EHMT2 (Homo sapiens) (UniProt Q96KQ7); test: Inhibition of G9a (unknown origin) at 100 uM
T3 sequence (whole entry): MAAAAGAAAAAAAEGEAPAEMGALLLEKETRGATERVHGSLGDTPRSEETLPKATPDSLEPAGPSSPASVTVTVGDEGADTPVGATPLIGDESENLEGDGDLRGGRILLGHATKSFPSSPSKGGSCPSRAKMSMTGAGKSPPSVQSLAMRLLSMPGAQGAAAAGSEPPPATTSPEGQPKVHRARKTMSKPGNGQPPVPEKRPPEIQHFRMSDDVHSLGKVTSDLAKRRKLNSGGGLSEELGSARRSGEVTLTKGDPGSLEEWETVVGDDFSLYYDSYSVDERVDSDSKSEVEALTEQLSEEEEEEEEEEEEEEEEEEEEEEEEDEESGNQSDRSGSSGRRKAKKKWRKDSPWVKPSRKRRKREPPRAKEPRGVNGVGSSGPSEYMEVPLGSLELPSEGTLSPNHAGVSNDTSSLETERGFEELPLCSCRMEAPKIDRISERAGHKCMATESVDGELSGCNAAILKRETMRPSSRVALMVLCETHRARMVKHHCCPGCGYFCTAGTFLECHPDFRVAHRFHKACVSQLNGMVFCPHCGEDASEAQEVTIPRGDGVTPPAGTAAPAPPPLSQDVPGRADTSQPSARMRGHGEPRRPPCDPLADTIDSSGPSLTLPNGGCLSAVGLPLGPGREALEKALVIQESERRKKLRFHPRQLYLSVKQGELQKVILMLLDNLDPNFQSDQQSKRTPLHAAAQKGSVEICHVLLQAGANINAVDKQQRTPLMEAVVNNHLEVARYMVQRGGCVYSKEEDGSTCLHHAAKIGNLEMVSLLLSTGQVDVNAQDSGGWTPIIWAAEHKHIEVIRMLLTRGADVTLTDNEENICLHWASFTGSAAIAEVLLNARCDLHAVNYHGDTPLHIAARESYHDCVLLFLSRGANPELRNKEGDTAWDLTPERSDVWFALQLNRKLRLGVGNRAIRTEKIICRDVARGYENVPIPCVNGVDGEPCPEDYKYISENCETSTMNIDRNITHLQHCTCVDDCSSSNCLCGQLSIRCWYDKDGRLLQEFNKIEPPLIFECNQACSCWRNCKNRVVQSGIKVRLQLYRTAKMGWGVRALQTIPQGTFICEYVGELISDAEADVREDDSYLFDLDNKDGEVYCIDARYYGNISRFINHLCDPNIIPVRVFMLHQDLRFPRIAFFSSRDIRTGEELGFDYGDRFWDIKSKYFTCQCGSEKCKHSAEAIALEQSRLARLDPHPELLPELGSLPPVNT

[13] = target: T4, Histone-lysine N-methyltransferase SETD7 (Homo sapiens) (UniProt Q8WTS6); test: Inhibition of SETD7 (unknown origin) at 100 uM
T4 sequence (whole entry): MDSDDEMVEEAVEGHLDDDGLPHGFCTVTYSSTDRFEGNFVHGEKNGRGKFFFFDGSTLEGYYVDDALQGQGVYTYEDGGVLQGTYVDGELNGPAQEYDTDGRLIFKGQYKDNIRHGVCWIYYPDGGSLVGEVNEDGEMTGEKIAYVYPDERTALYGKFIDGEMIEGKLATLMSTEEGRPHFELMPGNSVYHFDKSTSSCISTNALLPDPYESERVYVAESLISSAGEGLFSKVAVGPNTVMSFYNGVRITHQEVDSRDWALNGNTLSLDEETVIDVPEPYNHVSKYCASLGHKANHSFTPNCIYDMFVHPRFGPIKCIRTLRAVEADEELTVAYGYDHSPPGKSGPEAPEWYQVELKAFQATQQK

[14] = target: T5, Nicotinamide N-methyltransferase (Homo sapiens) (UniProt P40261); test: Inhibition of NNMT (unknown origin) at 100 uM
T5 sequence (whole entry): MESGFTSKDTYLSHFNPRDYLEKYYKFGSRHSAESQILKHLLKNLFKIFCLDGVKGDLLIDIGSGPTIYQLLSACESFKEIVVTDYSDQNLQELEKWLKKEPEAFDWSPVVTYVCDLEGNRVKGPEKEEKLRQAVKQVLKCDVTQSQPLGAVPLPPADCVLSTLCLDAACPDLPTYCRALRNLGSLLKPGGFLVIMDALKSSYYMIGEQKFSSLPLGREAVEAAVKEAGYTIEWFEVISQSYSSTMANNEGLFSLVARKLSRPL

[15] = target: Protein arginine N-methyltransferase 1 (Homo sapiens) (UniProt Q99873); test: Inhibition of PRMT1 (unknown origin) at 30 uM relative to control
Protein arginine N-methyltransferase 1 (Homo sapiens), sequence (Q99873 whole entry, looked up): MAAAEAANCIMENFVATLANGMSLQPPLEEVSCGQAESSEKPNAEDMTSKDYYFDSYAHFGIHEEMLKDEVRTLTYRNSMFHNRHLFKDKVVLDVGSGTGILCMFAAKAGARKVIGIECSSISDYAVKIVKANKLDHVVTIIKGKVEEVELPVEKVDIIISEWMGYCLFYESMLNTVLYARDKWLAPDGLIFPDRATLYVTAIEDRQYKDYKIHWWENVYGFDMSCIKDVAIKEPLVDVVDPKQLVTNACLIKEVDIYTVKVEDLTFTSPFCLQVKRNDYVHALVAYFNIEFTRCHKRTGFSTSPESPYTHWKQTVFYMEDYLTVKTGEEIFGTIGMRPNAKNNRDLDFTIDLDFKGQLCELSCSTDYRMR

[16] = target: Protein arginine N-methyltransferase 3 (Homo sapiens) (UniProt O60678); test: Inhibition of PRMT3 (unknown origin) at 30 uM pre-incubated for 10 mins before H4-21 peptide addition in presence of SAM relative to control
Protein arginine N-methyltransferase 3 (Homo sapiens), sequence (O60678 2-531 limits assumed): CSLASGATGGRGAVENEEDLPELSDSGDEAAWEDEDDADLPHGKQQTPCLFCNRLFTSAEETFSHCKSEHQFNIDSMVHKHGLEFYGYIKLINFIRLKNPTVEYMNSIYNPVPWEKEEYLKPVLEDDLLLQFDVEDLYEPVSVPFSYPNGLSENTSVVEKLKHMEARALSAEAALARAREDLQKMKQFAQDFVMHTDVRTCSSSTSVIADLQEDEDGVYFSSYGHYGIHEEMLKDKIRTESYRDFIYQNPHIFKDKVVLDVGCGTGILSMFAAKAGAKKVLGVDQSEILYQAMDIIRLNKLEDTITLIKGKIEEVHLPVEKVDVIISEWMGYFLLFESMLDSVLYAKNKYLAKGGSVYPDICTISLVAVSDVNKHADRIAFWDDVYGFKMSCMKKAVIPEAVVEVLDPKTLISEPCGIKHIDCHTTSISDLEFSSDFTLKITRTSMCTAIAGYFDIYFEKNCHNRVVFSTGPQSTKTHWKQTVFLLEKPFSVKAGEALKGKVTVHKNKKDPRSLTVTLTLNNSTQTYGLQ

Trypanosoma brucei = test: Inhibition of Trypanosoma brucei PRMT7 at 30 uM relative to control
[17] = target: Adenosylhomocysteinase (Homo sapiens) (UniProt P23526); test: Inhibition of SAHH (unknown origin) at 30 uM relative to control
Adenosylhomocysteinase (Homo sapiens), sequence (P23526 2-432 limits assumed): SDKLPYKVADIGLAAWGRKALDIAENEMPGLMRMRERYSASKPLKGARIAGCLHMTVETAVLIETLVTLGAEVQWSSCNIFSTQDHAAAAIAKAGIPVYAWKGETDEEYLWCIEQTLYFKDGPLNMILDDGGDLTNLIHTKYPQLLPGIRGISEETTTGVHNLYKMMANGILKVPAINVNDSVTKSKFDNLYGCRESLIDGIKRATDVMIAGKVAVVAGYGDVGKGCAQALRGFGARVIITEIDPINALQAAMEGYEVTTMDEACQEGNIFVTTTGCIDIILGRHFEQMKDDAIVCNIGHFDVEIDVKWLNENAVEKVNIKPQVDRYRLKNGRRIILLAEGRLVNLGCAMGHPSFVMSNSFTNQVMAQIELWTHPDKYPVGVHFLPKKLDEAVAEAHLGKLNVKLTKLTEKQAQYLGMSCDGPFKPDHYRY

IC50 ([1]; read-out: IC50): > 10000 nM
Structure (SMILES): NCCCCN(CC[C@H](N)C(=O)O)C[C@H]1O[C@@H](n2cnc3c(N)ncnc32)[C@H](O)[C@@H]1O

Activity [2]: Active
Structure (SMILES): CC[C@H](C)[C@H](NC(=O)[C@H](CCCNC(=N)N)NC(=O)[C@H](CCCCN)NC(=O)[C@@H]1CCCN1C(=O)CNCCCSC[C@H]1O[C@@H](n2cnc3c(N)ncnc32)[C@H](O)[C@@H]1O)C(=O)N[C@@H](C)C(N)=O (H-[X1]PKRIA-NH2)

Structure (SMILES): N=C(N)NCCC[C@H](NC(=O)[C@H](CCCCN)NC(=O)[C@@H]1CCCN1C(=O)CNCCCN(CC[C@H](N)C(=O)O)C[C@H]1O[C@@H](n2cnc3c(N)ncnc32)[C@H](O)[C@@H]1O)C(N)=O
IC50 ([1]; read-out: IC50): 200 nM

IC50 [3]: > 10000 nM
Structure (SMILES): Nc1ncnc2c1ncn2[C@@H]1O[C@H](CNCC[C@H](N)C(=O)O)[C@@H](O)[C@H]1O

Activity [2]: Active
Structure (SMILES): CC[C@H](C)[C@H](NC(=O)[C@H](CCCNC(=N)N)NC(=O)[C@H](CCCCN)NC(=O)[C@@H]1CCCN1C(=O)CNCCCCN)C(=O)N[C@@H](C)C(N)=O (H-[Nlys]PKRIA-NH2)

Structure (SMILES): CC[C@H](C)[C@H](NC(=O)[C@H](CCCNC(=N)N)NC(=O)[C@H](CCCCN)NC(=O)[C@@H]1CCCN1C(=O)CNCCN(CC[C@H](N)C(=O)O)C[C@H]1O[C@@H](n2cnc3c(N)ncnc32)[C@H](O)[C@@H]1O)C(=O)N[C@@H](C)C(N)=O
IC50 ([1]; read-out: IC50): 260 nM
Ki [4]: 99 nM
Ki [5]: 6.8 nM
Ki [6]: 8.2 nM
Ki [7]: 4.9 nM
Ki [8]: 5.4 nM
Kd [9]: 980 nM
Kd [10]: 46.7 nM
Kd [11]: Not Active

Structure (SMILES): CC[C@H](C)[C@H](NC(=O)[C@H](CCCNC(=N)N)NC(=O)[C@H](CCCCN)NC(=O)[C@@H]1CCCN1C(=O)CNCCCCCN(CC[C@H](N)C(=O)O)C[C@H]1O[C@@H](n2cnc3c(N)ncnc32)[C@H](O)[C@@H]1O)C(=O)N[C@@H](C)C(N)=O
IC50 [1]: Not Active
Kd [9]: 1600 nM
Kd [10]: 480 nM
Kd [11]: Not Active

Structure (SMILES): N=C(N)NCCC[C@H](NC(=O)[C@H](CCCCN)NC(=O)[C@@H]1CCCN1C(=O)CNCCN(CC[C@H](N)C(=O)O)C[C@H]1O[C@@H](n2cnc3c(N)ncnc32)[C@H](O)[C@@H]1O)C(N)=O
IC50 ([1]; read-out: IC50): 320 nM

Structure (SMILES): CC[C@H](C)[C@H](NC(=O)[C@H](CCCNC(=N)N)NC(=O)[C@H](CCCCN)NC(=O)[C@@H]1CCCN1C(=O)CNCCCCN(CC[C@H](N)C(=O)O)C[C@H]1O[C@@H](n2cnc3c(N)ncnc32)[C@H](O)[C@@H]1O)C(=O)N[C@@H](C)C(N)=O
IC50 ([1]; read-out: IC50): 82 nM
Ki [4]: 15 nM
Ki [5]: 0.49 nM
Ki [6]: 0.73 nM
Ki [7]: 0.62 nM
Ki [8]: 0.13 nM
Kd [9]: 310 nM
Kd [10]: 2.47 nM
Kd [11]: Not Active
inhibition [12]: inactive
inhibition [13]: inactive
inhibition [14]: inactive
inhibition [15]: < 50%
inhibition [16]: < 50%
inhibition (Trypanosoma brucei): < 50%
inhibition [17]: < 50%

Activity [2]: Active
Structure (SMILES): CC[C@H](C)[C@H](NC(=O)[C@H](CCCNC(=N)N)NC(=O)[C@H](CCCCN)NC(=O)[C@@H]1CCCN1C(=O)CNCCCCNCC[C@H](N)C(=O)O)C(=O)N[C@@H](C)C(N)=O

Structure (SMILES): CC[C@H](C)[C@H](NC(=O)[C@H](CCCNC(=N)N)NC(=O)[C@H](CCCCN)NC(=O)[C@@H]1CCCN1C(=O)CNCCCN(CC[C@H](N)C(=O)O)C[C@H]1O[C@@H](n2cnc3c(N)ncnc32)[C@H](O)[C@@H]1O)C(=O)N[C@@H](C)C(N)=O
IC50 ([1]; read-out: IC50): 130 nM
Ki [4]: 41 nM
Ki [5]: 2.4 nM
Ki [6]: 0.78 nM
Ki [7]: 2.5 nM
Ki [8]: 1.3 nM
Kd [9]: 2400 nM
Kd [10]: 41 nM
Kd [11]: Not Active

Structure (SMILES): N=C(N)NCCC[C@H](NC(=O)[C@H](CCCCN)NC(=O)[C@@H]1CCCN1C(=O)CNCCCCN(CC[C@H](N)C(=O)O)C[C@H]1O[C@@H](n2cnc3c(N)ncnc32)[C@H](O)[C@@H]1O)C(N)=O
IC50 ([1]; read-out: IC50): 84 nM

From ChEMBL document CHEMBL4619776, “Probing the Plasticity in the Active Site of Protein N-terminal Methyltransferase 1 Using Bisubstrate Analogues” (J Med Chem, 2020)
